# Where “and” joins values, the source holds several entries; their conditions need not be identical. Identical values can stand only once.
# Tests used:
# [1] = biological target: T1, Poly(ADP-ribose) glycohydrolase (Bos taurus, UniProt O02776); experiment: (§1) The compound was tested for its ability to inhibit bovine thymus polyadenosine diphosphoribose glycohydrolase (bPARG)
# Outline: (§2)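 PARG activity was measured with 10 µM [α-32P]ADP-ribose polymers as substrate and varying inhibitor concentrations, with an inhibitor-free control. Enzyme was 0.25 ng of bovine thymus PARG, purified with a Red-Sepharose step, or 5 ng of rPARG-CF. Runs were done at least in triplicate. IC50 came from a sigmoidal fit of % activity against log[inhibitor].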
# [2] = biological target: T1, Poly(ADP-ribose) glycohydrolase; experiment: (§3) The compound was tested for its ability to inhibit recombinant bovine polyadenosine diphosphoribose glycohydrolase catalytic fragment (rPARG-CF); outline: as §2
# [3] = biological target: Poly(ADP-ribose) glycohydrolase (Bos taurus) (UniProt O02776); experiment: as §3; outline: as §2
# [4] = biological target: Poly(ADP-ribose) glycohydrolase (Bos taurus) (UniProt O02776); experiment: as §1; outline: as §2
# Sequence of Poly(ADP-ribose) glycohydrolase (Bos taurus) (O02776 whole entry): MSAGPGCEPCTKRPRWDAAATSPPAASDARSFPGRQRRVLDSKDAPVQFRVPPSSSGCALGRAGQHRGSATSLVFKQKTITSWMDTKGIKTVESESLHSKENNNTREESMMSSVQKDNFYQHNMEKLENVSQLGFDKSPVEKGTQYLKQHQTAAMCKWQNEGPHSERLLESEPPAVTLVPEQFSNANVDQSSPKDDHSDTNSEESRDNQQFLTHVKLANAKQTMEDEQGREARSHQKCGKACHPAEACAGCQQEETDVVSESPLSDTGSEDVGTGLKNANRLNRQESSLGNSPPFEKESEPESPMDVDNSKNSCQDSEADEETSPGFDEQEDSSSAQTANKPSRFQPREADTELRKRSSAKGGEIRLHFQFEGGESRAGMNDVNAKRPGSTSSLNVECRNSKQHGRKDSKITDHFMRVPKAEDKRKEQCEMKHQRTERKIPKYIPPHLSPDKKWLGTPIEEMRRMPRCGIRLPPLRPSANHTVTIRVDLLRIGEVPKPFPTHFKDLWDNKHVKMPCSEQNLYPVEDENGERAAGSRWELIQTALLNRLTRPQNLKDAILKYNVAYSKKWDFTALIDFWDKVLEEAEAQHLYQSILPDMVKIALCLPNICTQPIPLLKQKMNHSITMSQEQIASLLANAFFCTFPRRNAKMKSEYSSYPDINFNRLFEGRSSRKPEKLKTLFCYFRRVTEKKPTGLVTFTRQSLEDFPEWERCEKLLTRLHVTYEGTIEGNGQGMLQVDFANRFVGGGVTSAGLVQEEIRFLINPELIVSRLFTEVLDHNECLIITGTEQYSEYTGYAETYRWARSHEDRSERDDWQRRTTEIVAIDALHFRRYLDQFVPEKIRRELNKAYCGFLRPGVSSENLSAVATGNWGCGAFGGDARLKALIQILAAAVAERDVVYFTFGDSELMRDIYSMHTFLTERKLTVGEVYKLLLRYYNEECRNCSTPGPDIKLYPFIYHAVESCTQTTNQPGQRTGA
# T1 sequence (O02776 whole entry): as above
IC50 [1] [µM],IC50 [2],Log IC50 [3] [µM],Log IC50 [4] [µM],Compound
0.39,0.44 µM,–,–,[N-]=[N+]=Nc1nc2c(N)ncnc2n1C1O[C@H](COP(=O)(O)OP(=O)(O)OC[C@H]2NC[C@H](O)[C@@H]2O)[C@@H](O)[C@H]1O (stereo partly drawn)
3.07,4.2 µM,0.623,0.48,Nc1ncnc2c1ncn2C1O[C@H](COP(=O)(O)OP(=O)(O)OCC2C[C@@H](O)CN2)[C@@H](O)[C@H]1O (stereo partly drawn) [ADENOSINE DIPHOSPHATE (HYDROXYMETHYL)PYRROLIDINE MONOALCOHOL]
0.33,1.4 µM and 1 µM,–,–,Nc1ncnc2c1ncn2[C@@H]1O[C@H](CO[P@](=O)(O)O[P@@](=O)(O)OC[C@H]2NC[C@H](O)[C@@H]2O)[C@@H](O)[C@H]1O [ADENOSINE DIPHOSPHATE (HYDROXYMETHYL)PYRROLIDINEDIOL]
–,120 µM,2.07,–,Nc1ncnc2c1nc(Sc1ccc(Cl)cc1)n2C1O[C@H](COP(=O)(O)OP(=O)(O)OC[C@H]2NC[C@H](O)[C@@H]2O)[C@@H](O)[C@H]1O (stereo partly drawn)
–,570 µM,2.75,–,Nc1ncnc2c1nc(NCCCCCCNC(=O)C(F)(F)F)n2C1O[C@H](COP(=O)(O)OP(=O)(O)OC[C@H]2NC[C@H](O)[C@@H]2O)[C@@H](O)[C@H]1O (stereo partly drawn)
> 1000,970 µM,–,–,Nc1nc2c(ncn2C2O[C@H](COP(=O)(O)OP(=O)(O)OCC3NC[C@H](O)[C@@H]3O)[C@@H](O)[C@H]2O)c(=O)[nH]1 (stereo partly drawn)
290,148 µM,2.17,2.45,[N-]=[N+]=Nc1nc(N)c2ncn(C3O[C@H](COP(=O)(O)OP(=O)(O)OC[C@H]4NC[C@H](O)[C@@H]4O)[C@@H](O)[C@H]3O)c2n1 (stereo partly drawn)
19.2,63 µM,1.8,1.28,Nc1ncnc2c1ncn2C1O[C@H](COP(=O)(O)OP(=O)(O)OCC2CCCN2)[C@@H](O)[C@H]1O (stereo partly drawn) [ADENOSINE DIPHOSPHATE (HYDROXYMETHYL)PYRROLIDINE]
–,–,2.99,> 3,Nc1nc(O)c2ncn(C3O[C@H](COP(=O)(O)OP(=O)(O)OCC4NC[C@H](O)[C@@H]4O)[C@@H](O)[C@H]3O)c2n1 (stereo partly drawn)
–,9.5 µM,0.97,–,NCCCCCCNc1nc2c(N)ncnc2n1C1O[C@H](COP(=O)(O)OP(=O)(O)OC[C@H]2NC[C@H](O)[C@@H]2O)[C@@H](O)[C@H]1O (stereo partly drawn)
–,510 µM,2.71,–,CCCCCCNc1ncnc2c1ncn2C1O[C@H](COP(=O)(O)OP(=O)(O)OCC2NC[C@H](O)[C@@H]2O)[C@@H](O)[C@H]1O (stereo partly drawn)
